Data reported in ChEMBL document CHEMBL1127424, “7-azetidinylquinolones as antibacterial agents. 2. Synthesis and biological activity of 7-(2,3-disubstituted-1-azetidinyl)-4-oxoquinoline- and -1,8-naphthyridine-3-carboxylic acids. Properties and structure-activity relationships of quinolones with an azetidine moiety” (J Med Chem, 1994).
In brackets after ≈: the same amount, converted by molar mass. Several values for one entry are separate records, joined by “and”; a condition that tells them apart may be missing. Identical values can stand only once.

Tests used:
[1] = Measured ionization constant (pKa); format: physicochemical; settings: read-out: pKa1
In short: (§1)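 Spectrophotometric titration at 20 ± 1 °C, 0.1 M ionic strength, pH varied with H2SO4 or NaOH made up in the compound stock. Absorbance followed at compound-specific wavelengths chosen from 200–400 nm scans. pKa1 and pKa2 taken as the inflection points of the two-step absorbance vs pH curve.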

[2] = Dissociation constant (pKa); format: physicochemical; settings: read-out: pKa2; in short: as §1
[3] = HPLC capacity factor (k'); format: ADME
In short: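 Ion-pair reversed-phase HPLC on ODS-2 (10 μm) at 45 °C. Mobile phase: 10 mM sodium heptanesulfonate plus 50 mM KH2PO4 (pH 3.5)–methanol 45:55, 1 mL/min. Samples at 100 μg/mL in DMF, injected in duplicate, UV 280 nm. k' = (tR − t0)/t0.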

[4] = Solubility (buffer pH 7.4); format: physicochemical; settings: read-out: S
In short: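 Excess solid shaken in 0.05 M phosphate buffer pH 7.4 for 24 h at 25 °C. Suspension filtered through 0.22 μm, discarding the first portion. Filtrate diluted in 0.1 N HCl or 0.1 N NaOH and read by UV at the compound's absorbance maximum.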

[5] = AUC (0-4 hr) ug/ml/h; format: ADME, cell-free; set-up: time < 4 hr; concentration or dose not given beside the values; settings: plasma
In short: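 Mice dosed once orally at 50 mg/kg; blood taken from groups of six mice at 0.5, 1, 2 and 4 h. Serum drug assayed by disk agar diffusion bioassay (Bacillus subtilis ATCC 6633 on Seed Agar, 37 °C, 18 h), giving total activity.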

[6] = test system: Bacillus cereus; experiment: In vitro minimum inhibitory concentration for Bacillus cereus ATCC 11778; format: functional
In short: (§2)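 Serial 2-fold agar dilution in Mueller Hinton medium, run alongside a reference quinolone. Inoculum adjusted to 10⁸ cfu/mL; compound range 0.007–16 μg/mL.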

[7] = test system: Bacillus subtilis; experiment: In vitro minimum inhibitory concentration for Bacillus subtilis ATCC 6633; format: functional; in short: as §2
[8] = test system: Escherichia coli; experiment: In vitro minimum inhibitory concentration for Escherichia coli ATCC 10799; format: functional; in short: as §2
[9] = test system: Enterobacter cloacae; experiment: In vitro minimum inhibitory concentration for Enterobacter cloacae ATCC 23355; format: functional
[10] = test system: Klebsiella pneumoniae; experiment: In vitro minimum inhibitory concentration to inhibit Klebsiella pneumoniae ATCC 10031; format: functional; in short: as §2
[11] = test system: Mus musculus; experiment: Evaluation of efficacy on systemic infections Escherichia coli HM-42, after oral administration in mice; format: functional
In short: (§3)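 Single oral dose given immediately after infection, one of four doses per group, chosen from in vitro activity. Survival scored after one week. ED50 (total mg/kg protecting 50%) interpolated from survival rates.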

[12] = test system: Mus musculus; experiment: Evaluation of efficacy on systemic infections Pseudomonas aeruginosa HS-116, after oral administration in mice; format: functional; in short: as §3
[13] = test system: Mus musculus; experiment: Evaluation of efficacy on systemic infections Staphylococcus aureus HS-93, after oral administration in mice; format: functional; in short: as §3
[14] = test system: Morganella morganii; experiment: In vitro minimum inhibitory concentration for Morganella morganii ATCC 8019; format: functional; in short: as §2
[15] = test system: Proteus vulgaris; experiment: In vitro minimum inhibitory concentration for Proteus vulgaris ATCC 8427; format: functional; in short: as §2
[16] = test system: Staphylococcus epidermidis; experiment: In vitro minimum inhibitory concentration for Staphylococcus epidermidis ATCC 155-1; format: functional; in short: as §2
[17] = test system: Staphylococcus aureus; experiment: In vitro minimum inhibitory concentration for Staphylococcus aureus ATCC 25178; format: functional; in short: as §2
[18] = test system: Enterococcus faecalis; experiment: In vitro minimum inhibitory concentration for Streptococcus faecalis ATCC 10541; format: functional; in short: as §2
[19] = test system: Pseudomonas aeruginosa; experiment: In vitro minimum inhibitory concentration for Pseudomonas aeruginosa ATCC 10145; format: functional; in short: as §2

SMILES	pKa [1]	pKa [2]	Log k' [3]	solubility [4]	AUC [5]	MIC [6]	MIC [7]	MIC [8]	MIC [9]	MIC [10]	MIC [14]	MIC [15]	MIC [16]	MIC [17]	MIC [18]	MIC [19]	ED50 [11]	ED50 [12]	ED50 [13]
CC1(N)CN(c2nc3c(cc2F)c(=O)c(C(=O)O)cn3C2CC2)C1	6.38	8.21	-0.1606	0.0139 mg/mL (≈ 41.8 µM)	–	–	–	–	–	–	–	–	–	–	–	–	–	–	–
CN(C)C1(C)CN(c2cc3c(cc2F)c(=O)c(C(=O)O)cn3C2CC2)C1	6.47	7.9	0.5153	–	–	–	–	–	–	–	–	–	–	–	–	–	–	–	–
C[C@H]1[C@H](N)CN1c1c(F)c(N)c2c(=O)c(C(=O)O)cn(C3CC3)c2c1F	6.65	–	0.0828	0.0377 mg/mL (≈ 103 µM)	12.3 µg·h/mL	0.015 mg/L (≈ 0.0412 µM)	0.015 mg/L (≈ 0.0412 µM)	0.03 mg/L (≈ 0.0823 µM)	0.015 mg/L (≈ 0.0412 µM)	0.015 mg/L (≈ 0.0412 µM)	0.015 mg/L (≈ 0.0412 µM)	0.06 mg/L (≈ 0.165 µM)	0.015 mg/L (≈ 0.0412 µM)	0.015 mg/L (≈ 0.0412 µM)	0.06 mg/L (≈ 0.165 µM)	0.25 mg/L (≈ 0.686 µM)	4.2 mg/kg	102 mg/kg	8.7 mg/kg
C[C@H]1[C@H](N)CN1c1cc2c(cc1F)c(=O)c(C(=O)O)cn2-c1ccc(F)cc1F [CETEFLOXACIN]	–	–	0.1875	0.031 mg/mL (≈ 76.9 µM)	30.2 µg·h/mL	0.25 mg/L (≈ 0.62 µM)	0.03 mg/L (≈ 0.0744 µM)	0.12 mg/L (≈ 0.298 µM)	0.12 mg/L (≈ 0.298 µM)	0.015 mg/L (≈ 0.0372 µM)	0.25 mg/L (≈ 0.62 µM)	0.5 mg/L (≈ 1.24 µM)	0.12 mg/L (≈ 0.298 µM)	0.12 mg/L (≈ 0.298 µM)	1 mg/L (≈ 2.48 µM)	2 mg/L (≈ 4.96 µM)	6 mg/kg	77.9 mg/kg	8.1 mg/kg
CN(C)C1CN(c2cc3c(cc2F)c(=O)c(C(=O)O)cn3C2CC2)C1	6.44	7.81	0.482	–	–	–	–	–	–	–	–	–	–	–	–	–	–	–	–
C[C@H]1[C@H](N)CN1c1cc2c(cc1F)c(=O)c(C(=O)O)cn2C1CC1	6.46	–	-0.0132	0.0099 mg/mL (≈ 29.9 µM)	9.2 µg·h/mL	0.06 mg/L (≈ 0.181 µM)	0.03 mg/L (≈ 0.0905 µM)	0.03 mg/L (≈ 0.0905 µM)	0.03 mg/L (≈ 0.0905 µM)	0.03 mg/L (≈ 0.0905 µM)	0.03 mg/L (≈ 0.0905 µM)	0.06 mg/L (≈ 0.181 µM)	0.12 mg/L (≈ 0.362 µM)	0.12 mg/L (≈ 0.362 µM)	0.25 mg/L (≈ 0.754 µM)	0.25 mg/L (≈ 0.754 µM)	3.5 mg/kg	108 mg/kg	22.3 mg/kg
CCNC[C@H]1CN(c2cc3c(cc2F)c(=O)c(C(=O)O)cn3C2CC2)[C@@H]1C	–	–	-0.0042	–	3.2 µg·h/mL	1 mg/L (≈ 2.68 µM)	0.06 mg/L (≈ 0.161 µM)	0.12 mg/L (≈ 0.321 µM)	0.12 mg/L (≈ 0.321 µM)	0.06 mg/L (≈ 0.161 µM)	0.5 mg/L (≈ 1.34 µM)	1 mg/L (≈ 2.68 µM)	0.5 mg/L (≈ 1.34 µM)	0.5 mg/L (≈ 1.34 µM)	4 mg/L (≈ 10.7 µM)	4 mg/L (≈ 10.7 µM)	28.4 mg/kg	265 mg/kg	60.5 mg/kg

Continued, in another order:

pKa [1]	pKa [2]	Log k' [3]	solubility [4]	AUC [5]	MIC [6]	MIC [7]	MIC [8]	MIC [9]	MIC [10]	MIC [14]	MIC [15]	MIC [16]	MIC [17]	MIC [18]	MIC [19]	SMILES	ED50 [11]	ED50 [12]	ED50 [13]
6.2	8.57	0.0996	–	–	–	–	–	–	–	–	–	–	–	–	–	CCNC1CN(c2c(F)cc3c(=O)c(C(=O)O)cn(C4CC4)c3c2F)C1	–	–	–
6.12	8.2	-0.0438	0.0018 mg/mL (≈ 5.37 µM)	–	–	–	–	–	–	–	–	–	–	–	–	NC1CN(c2c(F)cc3c(=O)c(C(=O)O)cn(C4CC4)c3c2F)C1	–	–	–
6.23	8.33	-0.0177 and 0.0094	–	–	–	–	–	–	–	–	–	–	–	–	–	CC1(N)CN(c2c(F)cc3c(=O)c(C(=O)O)cn(C4CC4)c3c2F)C1	–	–	–
–	–	-0.0397	–	2.3 µg·h/mL	0.25 mg/L (≈ 0.688 µM)	0.06 mg/L (≈ 0.165 µM)	0.06 mg/L (≈ 0.165 µM)	0.06 mg/L (≈ 0.165 µM)	0.12 mg/L (≈ 0.33 µM)	0.25 mg/L (≈ 0.688 µM)	0.25 mg/L (≈ 0.688 µM)	0.12 mg/L (≈ 0.33 µM)	0.12 mg/L (≈ 0.33 µM)	0.25 mg/L (≈ 0.688 µM)	0.5 mg/L (≈ 1.38 µM)	C[C@@H]1[C@@H](CN)CN1c1c(F)cc2c(=O)c(C(=O)O)cn(C3CC3)c2c1F	31 mg/kg	70 mg/kg	20 mg/kg
–	–	0.025	–	11.8 µg·h/mL	0.25 mg/L (≈ 0.639 µM)	0.12 mg/L (≈ 0.307 µM)	0.25 mg/L (≈ 0.639 µM)	1 mg/L (≈ 2.55 µM)	0.06 mg/L (≈ 0.153 µM)	0.5 mg/L (≈ 1.28 µM)	0.5 mg/L (≈ 1.28 µM)	0.25 mg/L (≈ 0.639 µM)	0.25 mg/L (≈ 0.639 µM)	2 mg/L (≈ 5.11 µM)	4 mg/L (≈ 10.2 µM)	CCNC[C@H]1CN(c2c(F)cc3c(=O)c(C(=O)O)cn(C4CC4)c3c2F)[C@@H]1C	4.7 mg/kg	61 mg/kg	37.5 mg/kg
